According to ChEMBL document CHEMBL1177718, “Phosphoramidate ProTides of 2'-C-methylguanosine as highly potent inhibitors of hepatitis C virus. Study of their in vitro and in vivo properties” (J Med Chem, 2010):

Assays:
Plasma = experiment: Dose normalized AUC in ICR mouse plasma at 50 mg/kg, po by LC-MS/MS analysis; assay type: ADME, organism-based; parameters: dose 50 mg/kg, route oral; conditions: in vivo
Liver [1] = experiment: AUC (0 to 6 hrs) in ICR mouse liver at 50 mg/kg, po by LC-MS/MS analysis; assay type: ADME, organism-based; parameters: time < 6 hr, dose 50 mg/kg, route oral; conditions: in vivo
Liver [2] = experiment: AUC (0 to 24 hrs) in ICR mouse liver at 50 mg/kg, po by LC-MS/MS analysis; assay type: ADME, organism-based; parameters: time < 24 hr, dose 50 mg/kg, route oral; conditions: in vivo
Liver [3] = experiment: Dose normalized AUC in ICR mouse liver at 50 mg/kg, po by LC-MS/MS analysis; assay type: ADME, organism-based; parameters: dose 50 mg/kg, route oral; conditions: in vivo
[4] = Selectivity index, […] for human HEK293 cells
[5] = Selectivity index, […] for human HEL cells
[6] = Selectivity index, […] for human HepG2 cells
[7] = Selectivity index, […] for human CEM cells; parameters: species or system CCRF-CEM
[8] = Selectivity index, […] for human MT4 cells
[9] = Selectivity index, […] for human HuH7 cells; parameters: species or system Huh-7
[10] = Metabolic stability in mouse plasma assessed as compound remaining at 1 ug/ml after 4 hrs; assay type: ADME, cell-free; conditions: read-out: Stability
[11] = Metabolic stability in rat plasma assessed as compound remaining at 1 ug/ml after 4 hrs; assay type: ADME, cell-free; conditions: read-out: Stability
Outline: (§1)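 Duplicate incubations; compound at final 1 μg/mL in plasma preincubated and kept at […]; samples taken at 30 or 240 min, quenched with ice-cold acetonitrile, centrifuged, supernatant diluted with water; parent quantified by LC-MS/MS (Polar-RP column, formic acid water/acetonitrile gradient, positive ion mode); % remaining reported.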

[12] = Metabolic stability in dog plasma assessed as compound remaining at 1 ug/ml after 4 hrs; assay type: ADME, cell-free, Canis lupus familiaris; conditions: read-out: Stability; outline: as §1
[13] = Metabolic stability in cynomolgus monkey plasma assessed as compound remaining at 1 ug/ml after 4 hrs; assay type: ADME, cell-free, Macaca fascicularis; conditions: read-out: Stability; outline: as §1
[14] = Metabolic stability in mouse plasma assessed as compound remaining at 1 ug/ml after 30 mins; assay type: ADME, cell-free; conditions: read-out: Stability
[15] = Metabolic stability in rat plasma assessed as compound remaining at 1 ug/ml after 30 mins; assay type: ADME, cell-free; conditions: read-out: Stability; outline: as §1
[16] = Metabolic stability in dog plasma assessed as compound remaining at 1 ug/ml after 30 mins; assay type: ADME, cell-free, Canis lupus familiaris; conditions: read-out: Stability; outline: as §1
[17] = Metabolic stability in cynomolgus monkey plasma assessed as compound remaining at 1 ug/ml after 30 mins; assay type: ADME, cell-free, Macaca fascicularis; conditions: read-out: Stability; outline: as §1
[18] = Cytotoxicity against human Caco-2 cells after 72 hrs by celltiter-glo assay; assay type: cell-based
Outline: (§2)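 Cells kept in log phase of growth throughout the cytotoxicity experiments.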

[19] = Cytotoxicity against rat IEC6 cells after 72 hrs by celltiter-glo assay; assay type: cell-based; outline: as §2
[20] = Cytotoxicity against human HEK293 cells after 72 hrs by celltiter-glo assay; assay type: cell-based; outline: as §2
[21] = Cytotoxicity against human HepG2 cells after 72 hrs by celltiter-glo assay; assay type: cell-based; outline: as §2
[22] = Cytotoxicity against human MT4 cells after 72 hrs by celltiter-glo assay; assay type: cell-based; outline: as §2
[23] = Cytotoxicity against human HEL cells after 72 hrs by celltiter-glo assay; assay type: cell-based; outline: as §2
[24] = Cytotoxicity against human CEM cells after 72 hrs by celltiter-glo assay; assay type: cell-based, CCRF-CEM; outline: as §2
[25] = Cytotoxicity against human HuH7 cells after 72 hrs by celltiter-glo assay; assay type: cell-based, Huh-7
Outline: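 Replicon 1b Huh7 cells seeded 2 × 10⁴/well; after 24 h, 11 serial 2× dilutions from 100 μM (three repeats each) with no-compound control; 72 h at 37 °C, CO₂, log-phase growth; viability by CellTiter-Glo luminescence; CC₅₀ = concentration giving 50% signal.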

Hepatitis C virus = experiment: Antiviral activity against HCV1b infected in human HuH7 cells assessed as inhibition of viral replication after 48 hrs by luciferase reporter gene assay; assay type: functional, organism-based, Hepacivirus hominis; conditions: genotype 1b, Huh-7, 48 h
Outline: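 Huh7 cells carrying genotype 1b bicistronic subgenomic replicon, seeded 2 × 10⁴/well without G-418; compounds added 18-24 h later, 48 h exposure; 3× or 4× serial dilutions over 0.0001-10 μM in triplicate/quadruplicate; Renilla luciferase read-out versus untreated cells; EC₅₀ by four-parameter sigmoidal nonlinear regression; at least three independent assays.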

[26] = Selectivity index, […] for human Caco-2 cells
[27] = Selectivity index, […] for rat IEC-6 cells
[28] = Cmax in ICR mouse plasma at 50 mg/kg, po by LC-MS/MS analysis; assay type: ADME, organism-based; parameters: dose 50 mg/kg, route oral
Homo sapiens [29] = species: Homo sapiens; experiment: Metabolic stability in human plasma assessed as compound remaining at 1 ug/ml after 4 hrs
Homo sapiens [30] = species: Homo sapiens; experiment: Metabolic stability in human plasma assessed as compound remaining at 1 ug/ml after 30 mins
[31] = Metabolic stability in human liver S9 fraction assessed as compound remaining at 10 uM after 30 mins by HPLC analysis in presence of NADP; assay type: ADME, subcellular; conditions: read-out: Stability
[32] = Metabolic stability in human liver S9 fraction assessed as compound remaining at 10 uM after 30 mins by HPLC analysis in absence of NADP; assay type: ADME, subcellular; conditions: read-out: Stability
[33] = Metabolic stability in human intestine S9 fraction assessed as compound remaining at 10 uM after 30 mins by HPLC analysis in presence of NADP; assay type: ADME, tissue-based; conditions: read-out: Stability
[34] = Metabolic stability in human intestine S9 fraction assessed as compound remaining at 10 uM after 30 mins by HPLC analysis in absence of NADP; assay type: ADME, tissue-based; conditions: read-out: Stability
[35] = Metabolic stability in dog liver S9 fraction assessed as compound remaining at 10 uM after 30 mins by HPLC analysis in presence of NADP; assay type: ADME, subcellular, Canis lupus familiaris; conditions: read-out: Stability
[36] = Metabolic stability in dog liver S9 fraction assessed as compound remaining at 10 uM after 30 mins by HPLC analysis in absence of NADP; assay type: ADME, subcellular, Canis lupus familiaris; conditions: read-out: Stability
[37] = Metabolic stability in dog intestine S9 fraction assessed as compound remaining at 10 uM after 30 mins by HPLC analysis in presence of NADP; assay type: ADME, tissue-based, Canis lupus familiaris; conditions: read-out: Stability
[38] = Metabolic stability in dog intestine S9 fraction assessed as compound remaining at 10 uM after 30 mins by HPLC analysis in absence of NADP; assay type: ADME, tissue-based, Canis lupus familiaris; conditions: read-out: Stability
[39] = Metabolic stability in cynomolgus monkey liver S9 fraction assessed as compound remaining at 10 uM after 30 mins by HPLC analysis in presence of NADP; assay type: ADME, subcellular, Macaca fascicularis; conditions: read-out: Stability
[40] = Metabolic stability in cynomolgus monkey liver S9 fraction assessed as compound remaining at 10 uM after 30 mins by HPLC analysis in absence of NADP; assay type: ADME, subcellular, Macaca fascicularis; conditions: read-out: Stability
[41] = Metabolic stability in cynomolgus monkey intestine S9 fraction assessed as compound remaining at 10 uM after 30 mins by HPLC analysis in presence of NADP; assay type: ADME, tissue-based, Macaca fascicularis; conditions: read-out: Stability
[42] = Metabolic stability in cynomolgus monkey intestine S9 fraction assessed as compound remaining at 10 uM after 30 mins by HPLC analysis in absence of NADP; assay type: ADME, tissue-based, Macaca fascicularis; conditions: read-out: Stability
[43] = Metabolic stability in rat liver S9 fraction assessed as compound remaining at 10 uM after 30 mins by HPLC analysis in presence of NADP; assay type: ADME, subcellular; conditions: read-out: Stability
[44] = Metabolic stability in rat liver S9 fraction assessed as compound remaining at 10 uM after 30 mins by HPLC analysis in absence of NADP; assay type: ADME, subcellular; conditions: read-out: Stability
[45] = Metabolic stability in rat intestine S9 fraction assessed as compound remaining at 10 uM after 30 mins by HPLC analysis in presence of NADP; assay type: ADME, tissue-based; conditions: read-out: Stability
[46] = Metabolic stability in rat intestine S9 fraction assessed as compound remaining at 10 uM after 30 mins by HPLC analysis in absence of NADP; assay type: ADME, tissue-based; conditions: read-out: Stability
[47] = Oral bioavailability in ICR mouse at 50 mg/kg; assay type: ADME, organism-based; conditions: in vivo
[48] = Oral bioavailability in cynomolgus monkey at 50 mg/kg; assay type: ADME, organism-based, Macaca fascicularis; conditions: in vivo

SMILES	AUC (Plasma) [ng·h/mL]	AUC (Liver [1]) [ng·h/g]	AUC (Liver [2]) [ng·h/g]	AUC (Liver [3]) [ng·h/g]	remaining at 0.5 h, 1 ug/ml [14] [%]	remaining at 0.5 h, 1 ug/ml [15] [%]	remaining at 0.5 h, 1 ug/ml [16] [%]	remaining at 0.5 h, 1 ug/ml [17] [%]	CC50 at 72 h [25] [µM]	EC50 (Hepatitis C virus) [µM]	Cmax [28] [ng/mL]	remaining at 0.5 h, 1 ug/ml (Homo sapiens [30]) [%]	remaining at 0.5 h, 10 µM [31] [%]	remaining at 0.5 h, 10 µM [32] [%]	remaining at 0.5 h, 10 µM [33] [%]	remaining at 0.5 h, 10 µM [34] [%]	further results
C[C@H](NP(=O)(OC[C@H]1O[C@@H](n2cnc3c(=O)[nH]c(N)nc32)[C@](C)(O)[C@@H]1O)Oc1cccc2ccccc12)C(=O)O[C@@H](C)c1ccccc1 (stereo partly specified)	85	2596	5390	108	3.1	0.8	97	100	> 100	0.08	1380	100	–	–	–	–	Selectivity Index [4]: >=1000; Selectivity Index [5]: >=1000; Selectivity Index [6]: >=1000; Selectivity Index [7]: >=1000; Selectivity Index [8]: >=1000; Selectivity Index [9]: >=1000; remaining at 4 h, 1 ug/ml [10]: 0%; remaining at 4 h, 1 ug/ml [11]: 0%; remaining at 4 h, 1 ug/ml [12]: 92%; remaining at 4 h, 1 ug/ml [13]: 100%; CC50 at 72 h [18]: > 100 µM; CC50 at 72 h [19]: > 100 µM; CC50 at 72 h [20]: > 100 µM; CC50 at 72 h [21]: > 100 µM; CC50 at 72 h [22]: 87 µM; CC50 at 72 h [23]: > 100 µM; CC50 at 72 h [24]: 82 µM; Selectivity Index [26]: >=1000; Selectivity Index [27]: >=1000; remaining at 4 h, 1 ug/ml (Homo sapiens [29]): 99%
C[C@@]1(O)[C@H](O)[C@@H](COP(=O)(N[C@@H](Cc2ccccc2)C(=O)OCc2ccccc2)Oc2cccc3ccccc23)O[C@H]1n1cnc2c(=O)[nH]c(N)nc21 (stereo partly specified)	–	–	–	–	1	–	–	–	> 100	1.2	–	–	0	20	0	5	remaining at 0.5 h, 10 µM [35]: 4%; remaining at 0.5 h, 10 µM [36]: 15%; remaining at 0.5 h, 10 µM [37]: 0%; remaining at 0.5 h, 10 µM [38]: 0%
C[C@H](NP(=O)(OC[C@H]1O[C@@H](n2cnc3c(=O)[nH]c(N)nc32)[C@](C)(O)[C@@H]1O)Oc1cccc2ccccc12)C(=O)OCc1ccccc1 (stereo partly specified)	–	–	–	–	1.1	1.3	67	54	> 100	0.062	–	58	27	41	0	49	remaining at 0.5 h, 10 µM [39]: 0%; remaining at 0.5 h, 10 µM [40]: 32%; remaining at 0.5 h, 10 µM [41]: 0%; remaining at 0.5 h, 10 µM [42]: 30%; remaining at 0.5 h, 10 µM [43]: 0%; remaining at 0.5 h, 10 µM [44]: 0%; remaining at 0.5 h, 10 µM [45]: 30%; remaining at 0.5 h, 10 µM [46]: 46%
C[C@@]1(O)[C@H](O)[C@@H](CO)O[C@H]1n1cnc2c(=O)[nH]c(N)nc21 [2'-B-METHYL-GUANOSINE]	411	16510	36868	737	–	–	–	–	> 100	3.5	5200	–	–	–	–	–	bioavailability [47]: 85%; bioavailability [48]: 10%
